One compound from ChEMBL document CHEMBL1125330, “N-substituted pyrazino[2,3-c][1,2,6]thiadiazine 2,2-dioxides. A new class of diuretics” (J Med Chem, 1992) can be followed below.

In data set [1] the test system is Rattus norvegicus. In words: Mean Chlorine excretion in rats when compound administered at 5 mg/kg po and vehicle dosed at 18.56 umol/kg. Details: dose 5 mg/kg, route oral. As to conditions: in vivo. It counts as ADME, organism-based. A digest of the protocol: (§1)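 Male Sprague-Dawley rats (HC/CFY, 175-200 g), no food or water for 18 h before and during the test. Single gavage dose (2.5-160 mg/kg; vehicle 1% carboxymethyl cellulose/0.1% Tween 80, 0.5 mL/100 g bw), then distilled water 2.5 mL/100 g bw po. Individual metabolic cages, 6 h urine. K+ by flame photometry, Cl- colorimetric, as mequiv/6 h/kg bw; unpaired Student t-test vs control.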

For data set [2], the system named is Rattus norvegicus. In words: Mean potassium excretion in rats when compound administered at 40 mg/kg po and vehicle dosed at 148.52 umol/kg. Format: ADME, organism-based. Also noted: dose 40 mg/kg, route oral. The conditions noted are these: in vivo. A digest of the protocol:
as §1

The test system of data set [3] is Rattus norvegicus. In words: Mean potassium excretion in rats when compound administered at 80 mg/kg po and vehicle dosed at 297.03 umol/kg. As to conditions: in vivo. It counts as ADME, organism-based. Also noted: dose 80 mg/kg, route oral. A digest of the protocol: (§2)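 Male Sprague-Dawley rats (HC/CFY, 175-200 g) fasted and water-deprived 18 h before and during the test. Dosed by gavage at 2.5-160 mg/kg in 1% carboxymethyl cellulose/0.1% Tween 80, 0.5 mL/100 g bw. Immediately hydrated with water (2.5 mL/100 g bw, po). Urine collected 6 h in metabolic cages; Na+ and K+ by flame photometry; mean mequiv/6 h/kg bw; nonpaired Student t-test.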

Data set [4] has as its system Rattus norvegicus. In words: Urinary sodium 2 hr after the compound was administered 100 mg/kg po in rat. Details: dose 100 mg/kg, route oral. It counts as ADME, organism-based, Urine. The conditions noted are these: in vivo. A digest of the protocol:
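Onset and duration study in fasted, water-loaded male Sprague-Dawley rats housed two per metabolic cage, six pairs per group. Single oral dose given, then water 2.5 mL/100 g po. Urine volume and sodium (flame photometry) measured over 0-1, 1-2, 2-3, 3-4 and 4-6 h intervals. Mean values compared with vehicle by Student t-test.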

Data set [5] relates to Rattus norvegicus. In words: Mean potassium excretion in rats when compound administered at 160 mg/kg po and vehicle dosed at 594.07 umol/kg. It counts as ADME, organism-based. Also noted: dose 160 mg/kg, route oral. As to conditions: in vivo. A digest of the protocol: as §1
For data set [6], the system named is Rattus norvegicus. In words: Mean sodium excretion in rats when compound administered at 2.5 mg/kg po and vehicle dosed at 9.28 umol/kg. Format: ADME, organism-based. Details: dose 2.5 mg/kg, route oral. As to conditions: in vivo. A digest of the protocol:
as §2

In data set [7] the test system is Rattus norvegicus. In words: Mean sodium excretion in rats when compound administered at 5 mg/kg po and vehicle dosed at 18.56 umol/kg. It counts as ADME, organism-based. Details: dose 5 mg/kg, route oral. The conditions noted are these: in vivo. The method, boiled down:
as §2

The test system of data set [8] is Rattus norvegicus. In words: Mean potassium excretion in rats when compound administered at 2.5 mg/kg po and vehicle dosed at 9.28 umol/kg. Format: ADME, organism-based. Details: dose 2.5 mg/kg, route oral. As to conditions: in vivo. The method, boiled down: as §1
In data set [9] the test system is Rattus norvegicus. In words: Volume of urine 1 hr after the compound was administered 100 mg/kg po in rat. Also noted: dose 100 mg/kg, route oral. As to conditions: in vivo. It counts as ADME, organism-based. The method, boiled down: (§3)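 Onset/duration protocol: male Sprague-Dawley rats (HC/CFY, 175-200 g), food and water withdrawn for 18 h before and during the test. Single gavage dose in 1% carboxymethyl cellulose/0.1% Tween 80 (0.5 mL/100 g bw), then distilled water load (2.5 mL/100 g bw po). Two rats per metabolic cage, six pairs per group. Urine collected at 0-1, 1-2, 2-3, 3-4 and 4-6 h; Na+ by flame photometry. Vehicle controls; nonpaired Student t-test.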

The test system of data set [10] is Rattus norvegicus. In words: Volume of urine 2 hr after the compound was administered 100 mg/kg po in rat. It counts as ADME, organism-based. Also noted: dose 100 mg/kg, route oral. As to conditions: in vivo. The method, boiled down:
as §3

Data set [11] deals with Rattus norvegicus. In words: Volume of urine 3h after the compound was administered 100 mg/kg po in rat. Also noted: dose 100 mg/kg, route oral. As to conditions: in vivo. It counts as ADME, organism-based. The method, boiled down:
as §3

In data set [12] the test system is Rattus norvegicus. In words: Volume of urine 6 hr after the compound was administered 100 mg/kg po in rat. Format: ADME, organism-based. Details: dose 100 mg/kg, route oral. The conditions noted are these: in vivo. The method, boiled down: as §3
Data set [13] deals with Rattus norvegicus. In words: Mean Chlorine excretion in rats when compound administered at 2.5 mg/kg po and vehicle dosed at 9.28 umol/kg. Format: ADME, organism-based. Also noted: dose 2.5 mg/kg, route oral. The conditions noted are these: in vivo. A digest of the protocol:
as §1

Data set [14] concerns Rattus norvegicus. In words: Mean Chlorine excretion in rats when compound administered at 20 mg/kg po and vehicle dosed at 74.26 umol/kg. It counts as ADME, organism-based. Details: dose 20 mg/kg, route oral. The conditions noted are these: in vivo. The method, boiled down:
as §1

In data set [15] the test system is Rattus norvegicus. In words: Mean urinary output in rats when compound administered at 20 mg/kg po and vehicle dosed at 74.26 umol/kg. It counts as ADME, organism-based, Urine. Details: dose 20 mg/kg, route oral. As to conditions: in vivo. The method, boiled down:
(§4)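 Water-loaded male Sprague-Dawley rats (HC/CFY, 175-200 g) fasted and without water for 18 h. Oral gavage of 2.5-160 mg/kg in 1% CMC with 0.1% Tween 80, then distilled water 2.5 mL/100 g po. Urine collected 6 h in metabolic cages, mean output in mL/6 h/kg bw. Unpaired Student t-test against vehicle; dose-response by linear regression.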

In data set [16] the test system is Rattus norvegicus. In words: Mean urinary output in rats when compound administered at 5 mg/kg po and vehicle dosed at 18.56 umol/kg. Format: ADME, organism-based, Urine. Also noted: dose 5 mg/kg, route oral. As to conditions: in vivo. The method, boiled down:
as §4

The species entered for data set [17] is Rattus norvegicus. In words: Dose required to produce increase in 200 % in urine production vs control groups. It counts as functional. A digest of the protocol: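 Male Sprague-Dawley rats (HC/CFY, 175-200 g), fasted and water-deprived 18 h before and during the test. Compound dosed by gavage in 1% carboxymethyl cellulose/0.1% Tween 80, then water load 2.5 mL/100 g bw po. Urine collected 6 h in metabolic cages; Na+ by flame photometry. Effective doses vs vehicle controls derived by linear regression of dose-response data.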

For data set [18], the system named is Rattus norvegicus. In words: Post dosing time interval of maximum activity. It counts as functional. A digest of the protocol: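 Interval of peak activity taken from timed urine collections (0-1, 1-2, 2-3, 3-4, 4-6 h) after a single oral dose in water-loaded fasted rats, […]. Urine volume and Na+ excretion followed over time.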
Data set [19] is filed under the species Rattus norvegicus. In words: Mean sodium excretion in rats (Control/Drug treatment value); value 0.35/2.88. It counts as ADME, organism-based. As to conditions: in vivo.

In the case of `CCc1nc2c(nc1C)C(N)=NS(=O)(=O)N2CC`, the figures for the Cl- with Rattus norvegicus [1], in the data set with Rattus norvegicus [13] and in the data set on Rattus norvegicus [14] were 1.83 m equiv 6hr-1 kg-1 (body weight)-1, 1.21 m equiv 6hr-1 kg-1 (body weight)-1 and 3.99 m equiv 6hr-1 kg-1 (body weight)-1, respectively. Moreover, the K in the data set with Rattus norvegicus [2] is given as 1.25 m equiv 6hr-1 kg-1 (body weight)-1; in the data set with Rattus norvegicus [3] it was 2.06 m equiv 6hr-1 kg-1 (body weight)-1; in the data set on Rattus norvegicus [5], 2.35 m equiv 6hr-1 kg-1 (body weight)-1; with Rattus norvegicus [8], 0.46 m equiv 6hr-1 kg-1 (body weight)-1. Further, the “Urinary Na+” value in the data set on Rattus norvegicus [4] is 0.67 m equiv. For the same compound, the results for the Na in the data set with Rattus norvegicus [6], in the data set on Rattus norvegicus [7] and in the data set filed under Rattus norvegicus [19] were 0.45 m equiv 6hr-1 kg-1 (body weight)-1, 0.8 m equiv 6hr-1 kg-1 (body weight)-1 and 8.2, respectively. For the same compound, the Urine volume in the data set with Rattus norvegicus [9] was determined as 1.84 mL; in the data set with Rattus norvegicus [10] it was 8.7 mL; in the data set with Rattus norvegicus [11], 5.52 mL; with Rattus norvegicus [12], 1.99 mL. The V with Rattus norvegicus [15] is 42.25 ml 6hr-1 (kg of body weight)-1; with Rattus norvegicus [16], 25.06 ml 6hr-1 (kg of body weight)-1. Also, in the data set listed under Rattus norvegicus [17], the ED200 turned out to be 87.61 mg/kg. In addition, in the data set on Rattus norvegicus [18], the Time stood at 2 h.
